# Hits are enriched below; roughly 2.9% of the tested compounds scored in any of these assays.
# NLRP3 yeast inh – NALP3 inhibition in yeast. inhibition, % at 10 µM. 0.39% of 330,000 active. Yeast reconstituted NLRP3/ASC/caspase-1, beta-gal luminescence, 24 h;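 active = inhibition of 50% or more; inactive = inhibition below 50%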;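 note: plate controls were induced DMSO wells for no effect and uninduced yeast grown without galactose for full effect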
# VIM-2 inhibitor – blocks Pseudomonas aeruginosa VIM-2 metallo-beta-lactamase; purified VIM-2, nitrocefin hydrolysis, epi-absorbance fluorescence; inhibition, % at 5.6 µM; 0.89% of 290,000 active; AID 1527;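 active = inhibition above the mean of all tested compounds plus 3 SD, cutoff set per screening run, cut at about 7.5% in these data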;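 note: red hydrolysis product quenches plate fluorescence so inhibitors raise well fluorescence; 0% = enzyme with DMSO and 100% = DMSO without enzyme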
# PolyA inhibitor – yeast polyadenylation inhibition; activity score, % at 12 µM; S. cerevisiae SKY197-pL101 polyadenylation reporter, beta-gal luminescence; efflux-impaired pdr1/pdr3 knockout yeast; score 100 = 6 SD above DMSO; 0.02% of 300,000 active;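 active = lowest replicate activity score at least 50, where 100 means six control SD above control mean; inconclusive = lowest score under 50 but half or more replicates reach 50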;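 note: yeast exposed to compound for 9 h at 30 °C; higher score means more reporter readthrough which indicates perturbed polyadenylation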
# Mot1-301 SUMO – SUMOylation pathway inhibition by Mot1-301 growth rescue. S. cerevisiae Mot1-301 growth rescue, ATP luminescence, 38.5C; percent above DMSO median, 100 means doubled. growth rescue, % at 18.8 µM. 1% of 320,000 active. AID 2716;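 active = every valid replicate shows activation above 250% relative to neutral control wells; inactive = the rest, any valid replicate at or below 250%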;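 note: OY570 slx delta 5 strain wells were the positive control but not used for scaling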
# NALP1 inh – NALP1 inhibition; S. cerevisiae NALP1/ASC/caspase-1 growth, X-gal OD620, 72 h; inhibition, % at 10 µM; 0.61% of 280,000 active; in the data active = inhibition mostly above about 24%, no sharp cut-off; inactive = mostly below about 32%
# IMP-1 inhibitor – blocks Pseudomonas aeruginosa IMP-1 metallo-beta-lactamase; purified IMP-1, nitrocefin hydrolysis, epi-absorbance fluorescence; 0.45% of 290,000 active; inhibition, % at 5.6 µM;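 active = inhibition above the mean plus 3 SD of all compounds in the same screening run, cut at about 4.5% in these data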;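 note: 0% = IMP-1 with DMSO and 100% = DMSO wells lacking enzyme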
#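 Material – recombinant IMP-1 enzyme, purified · Amount – IMP-1 0.2 nM before substrate addition · Medium – HEPES buffer pH 7.1 with ZnSO4 and Brij 35 · Timing – 25 °C, 15 min preincubation, 25 min reaction · Measured by – plate fluorescence quenching by hydrolysis product, ex 480/em 530 nm · Read-out – percent enzyme inhibition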
# Yeast Mot1 SUMO – yeast SUMO pathway inhibition in dose response; shares compounds with Mot1-301 SUMO; S. cerevisiae Mot1-301 galactose growth, ATP luminescence, 24 h; -100 = growth of slx-deleted rescue strain; growth activity, percent, % at 42 µM; 2,300 tested, under 10 active; AID 493004;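 active = Signal drops as the depositor expects, and the fitted half-maximal dose is no more than ten times the top valid tested dose; inconclusive = Poor fit, or a flat curve whose signal drops by 30% to 70%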;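 note: more negative values mean stronger growth rescue toward the control strain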
# * marks the source's active call; other numbers are inactive results; ? = inconclusive; . = no result given; + = active, no number; [ ] = remark or other dose.
SMILES,NLRP3 yeast inh,VIM-2 inhibitor,PolyA inhibitor,Mot1-301 SUMO,NALP1 inh,IMP-1 inhibitor,Yeast Mot1 SUMO
Cc1noc(C(=O)N2CCN(Cc3ccc4c(c3)OCO4)CC2)c1Cl,27.3,-2.2,12.5,-8.0,8.3,-2.9,.
Fc1cccc(Nc2ncnc3sccc23)c1,21.6,-0.4,-20.3,655.0*,21.0,1.1,-0.3
Oc1c(Br)cc(Br)cc1C=Nc1ccc2[nH]ncc2c1,30.0,-1.1,10.4,359.7*,.,4.1,-0.8
O=S(=O)(c1ccc(C2CCCCC2)cc1)N1CCCC1,12.5,-3.1,12.5,621.2*,-2.8,-3.1,-0.4
Cc1ccc(S(=O)(=O)N2[C@@H](c3cccc(Cl)c3)C(C(=O)O)=CC[C@H]2c2cccs2)cc1,22.4,.,.,101.6,.,.,.
S=c1[nH]nc(-c2ccco2)n1-c1ccc(Br)cc1,20.8,.,-4.0,531.6*,.,.,0.5
CCCN1CCN(C(=O)CCc2nnc3ccc(N4CCN(c5cccc(OC)c5)CC4)nn23)CC1,11.4,-0.7,10.9,6.2,15.4,-1.9,.
Cn1c(=O)c2c(nc(N/N=C/c3ccc(OC(=O)c4ccco4)cc3)n2Cc2ccccc2Cl)n(C)c1=O,-0.2,0.2,-2.9,+,20.7,-0.9,0.2
CN(CC(=O)Nc1sccc1C#N)Cc1ccccc1,14.2,-0.2,-5.0,486.6*,24.3,-1.6,0.0
O=C(NCCCn1ccnc1)Nc1cccc2ccccc12,5.2,0.0,.,762.5*,3.6,0.4,0.1
COC(CNC(=O)c1cn(C)c2ccc(S(=O)(=O)N3CCOCC3)cc2c1=O)OC,10.3,-1.4,19.9,606.0*,5.8,-3.8,0.4
OCCC1CN(Cc2ccc3cccc(F)c3n2)CCN1Cc1ccccc1 (stereo unspecified),13.6,-3.0,8.5,10.1,-12.6,-2.9,.
CCOC(=O)CNC(=O)C1COc2ccccc2O1 (stereo unspecified),10.1,-1.8,10.7,6.6,13.6,-0.9,.
CCn1c(SCC(=O)Nc2nc(-c3ccccc3)cs2)nnc1-c1ccccc1,2.9,-2.3,-3.8,569.8*,-9.3,-2.0,0.6
CCCCn1c(N)c(N(CCOC)C(=O)c2ccc(Cl)c(S(=O)(=O)N3CCCCC3)c2)c(=O)[nH]c1=O,21.8,.,21.5,697.6*,.,.,0.3
CCCCOc1ccc(C(O)C(CN2CCOCC2)c2ccccc2)cc1 (stereo unspecified),12.0,-0.9,-11.8,786.7*,5.7,-3.9,0.4
CC(C)CCNC(=O)Nc1ccc2c(c1)N(C)C(=O)CS2,-1.1,-1.4,-8.0,+,5.0,-2.3,-0.3
Cc1cccn2c(=O)c3cc(C(=O)NCC4CCCO4)c(=N)n(Cc4cccnc4)c3nc12 (stereo unspecified),3.9,1.9,.,8.1,2.9,-2.6,.
CCn1c(N2CCN(C(=O)C34CC5CC(CC(C5)C3)C4)CC2)nc2ccccc21,15.9,-0.8,0.1,389.3*,46.1,-1.0,0.0
COc1cccc(/C=C2/C(=O)NN(c3ccc(Br)cc3)C2=O)c1O,30.7,-1.3,10.4,527.7*,20.1,1.8,0.4
CNC(=S)N(Cc1cc2cc(C)ccc2n2nnnc12)CC(C)(C)CN(C)C,17.5,2.1,-8.7,10.2,11.0,0.0,.
CCN=C1SC(CC(=O)Nc2sc3c(c2C#N)CCCC3)C(=O)N1CC (stereo unspecified),12.0,-0.3,19.9,6.2,1.3,-0.9,.
O=C(NCc1ccccc1)c1cccc(COc2ccc(Cl)cc2)c1,25.0,-2.4,-12.9,+,15.5,-0.7,0.5
O=[N+]([O-])c1ccc(N/N=C/c2cccc(O)c2)cc1,15.6,-2.4,-3.1,483.5*,8.8,-1.2,-2.1
CCN(CC)S(=O)(=O)c1ccc(C(=O)NCC2CCCCC2)cc1,26.9,-1.6,6.3,-2.3,8.2,-3.1,.
SMILES,NLRP3 yeast inh,VIM-2 inhibitor,PolyA inhibitor,Mot1-301 SUMO,NALP1 inh,IMP-1 inhibitor,Yeast Mot1 SUMO
COc1ccc2[nH]cc(CCNS(=O)(=O)c3ccc(C)cc3)c2c1,2.9,-2.2,12.5,483.9*,-0.9,-3.0,-0.2
CCCCCC(=O)NNC1CC(=O)N(c2ccccc2)C1=O (stereo unspecified),-1.5,-2.8,5.8,0.7,6.2,-4.8,.
COc1ccc(CNC(=O)CCCn2nc(C)c3c(C)n(-c4ccccc4)nc3c2=O)cc1,5.1,-1.4,-6.7,0.7,-10.1,-2.5,.
Cc1ccc(N2CCN(S(=O)(=O)c3c(C)noc3C)CC2C)cc1 (stereo unspecified),24.3,-0.6,25.3,-13.5,16.4,-3.1,.
CCCC(O)(CCC)C(=O)NNc1ccc(C)cc1,25.9,2.4,-13.1,642.7*,18.8,1.3,0.3
CCC(=O)c1cc2c(C)cc(=O)oc2c(C)c1OC(=O)C(C)C,5.4,0.2,-2.8,-4.5,10.8,0.0,.
COc1ccccc1N(CC(=O)NCCN1CCOCC1)S(=O)(=O)c1ccc(C)cc1,5.0,.,31.6,-6.8,.,.,.
CCSC(C)CC1CC(=O)CC(=O)C1 (stereo unspecified),15.1,-1.7,-2.8,5.7,9.8,-2.3,.
CCN(CC)C(=O)CN1C(=O)C2(OCC(C)(C)CO2)c2ccccc21,7.3,.,.,0.3,.,.,.
COc1ccc(-c2nnc3sc(-c4ccc(Br)o4)nn23)cc1OC,.,.,.,.,9.1,.,.
O=C(/C=C/c1ccc(Cl)cc1Cl)Nc1cccc(S(=O)(=O)NC2=NCCCCC2)c1,-5.7,-0.6,-15.8,546.8*,27.4,-2.7,0.7
COc1ccc2c(c1)OC[C@H]1[C@H]2N2C(=O)c3cc(Br)ccc3NC(=O)[C@@]2(C)[C@H]1c1ccccc1,12.0,.,.,468.3*,.,.,-0.4
CN(C)C(=O)/C(=C/c1ccc(-c2cccc([N+](=O)[O-])c2)o1)NC(=O)c1ccccc1,16.9,6.2,13.5,-6.2,3.5,-5.3,.
CN(C)c1cc(-c2ccc(Cl)cc2)oc(=O)c1Cl,34.2,0.6,-13.0,-13.1,2.2,-1.0,.
COc1ccc(/C=C/C(=O)OCC(=O)NC(C)CCc2ccccc2)cc1 (stereo unspecified),33.5,.,.,-17.6,.,.,.
Cc1ccc([N+](=O)[O-])cc1NC(=O)CSc1nnc(C)n1CC1CCCO1 (stereo unspecified),5.2,-3.8,-8.6,174.5,-4.6,-2.0,.
CC1(C)c2[nH]c3ccccc3c2C[C@H]2C(=O)N(Cc3cccc(F)c3)C(=O)N21,10.0,.,-4.6,447.9*,.,.,-1.0
COc1ccccc1NC(=O)Nc1ccc(Br)cn1,40.9,-4.4,-5.8,-0.5,-1.3,-3.1,.
CC1(C)C(C=C(Cl)Cl)C1C(=O)OCc1cccc(Oc2ccccc2)c1 (stereo unspecified),21.9,.,.,463.4*,.,.,0.8
N#Cc1cc2c(nc1SC1CCCCC1O)CCCC2 (stereo unspecified),-7.7,4.9,7.9,485.3*,-2.7,-0.8,1.4
